# The list is not random: actives were taken first. Their share in the collection is about 3.9%.
# TAAR1 agonist – human TAAR1 agonists, primary screen, Fluo-8 calcium fluorescence, CHO RD-HGA16 cells; Trace amine-associated receptor 1 (Homo sapiens), Q96RJ0; vehicle wells 0%, saturating PEA agonist 100%; activation, % at 3 µM; 0.99% of 360,000 active;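 active = activation above the mean activation of all test compounds in the run plus 3 SD, cut at about 38% in these data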
# Target sequence (Q96RJ0 whole entry, looked up): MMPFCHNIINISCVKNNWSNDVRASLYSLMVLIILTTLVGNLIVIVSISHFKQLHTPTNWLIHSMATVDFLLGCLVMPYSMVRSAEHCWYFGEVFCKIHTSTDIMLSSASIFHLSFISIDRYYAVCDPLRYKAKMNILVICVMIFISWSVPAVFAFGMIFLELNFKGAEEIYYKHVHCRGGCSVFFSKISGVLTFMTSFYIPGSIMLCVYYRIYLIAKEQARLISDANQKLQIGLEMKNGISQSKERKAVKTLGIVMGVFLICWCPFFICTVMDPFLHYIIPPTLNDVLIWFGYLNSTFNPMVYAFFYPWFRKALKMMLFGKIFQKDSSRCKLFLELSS
#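 Repeats: no replicates (n 1) | Material: CHO-derived RD-HGA16 cells with stable Gα16 and human TAAR1 | Technique: Kinetic Fluo-8 calcium fluorescence | Schedule: 17-24 h seeding, 75 min 37 °C dye, 30 min RT | Evaluation: % activation from peak over basal fluorescence ratio, DMSO-to-PEA scaled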
# CHO parental Ca – ATP-evoked calcium signal inhibitors, parental CHO, primary screen, counter-screen for OX1R antagonist project, cell-based, fluorescence, Fluo-8 calcium dye. parental CHO-K1, ATP-induced calcium, Fluo-8 fluorescence. inhibition, % at 5.6 µM. 0.63% of 330,000 active. AID 463079, 2010;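 active = inhibition above that plate's mean sample inhibition plus 3 SD, cut at about 26% in these data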;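 also: 0% = ATP-challenged DMSO wells and 100% = DMSO wells without ATP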
#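 Material: Parental CHO cells | Reagent: ATP | Compound dosing: Single nominal dose of 5.6 µM per compound | Detection: Intracellular calcium via Fluo-8 no-wash fluorescent dye | Read-out: % inhibition of ATP-induced calcium mobilization | Benchmarks: Low control ATP plus DMSO, high control DMSO only | Replicates: Singlicate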
# TAAR1 antagonist – human TAAR1 antagonists, primary screen, Fluo-8 calcium fluorescence, CHO RD-HGA16 cells; Trace amine-associated receptor 1 (Homo sapiens), Q96RJ0; antagonist; inhibition, % at 3 µM; 1.5% of 360,000 active;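 active = inhibition above a per-plate cutoff, the mean inhibition of test compounds on that plate plus 3 SD, cut at about 49% in these data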;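 also: 0% = DMSO plus EC80 beta-PEA response and 100% = DMSO alone without agonist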
#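 test system = CHO RD-HGA16 cells bearing hTAAR1 | replication = singlicate | controls = DMSO-only wells and EC80 β-PEA-stimulated wells | reagent = EC80 β-phenethylamine stimulus | read-out basis = percent inhibition of PEA-evoked calcium signal, max/basal emission ratio | schedule = seeding 17-24 h prior, 75-min 37 °C, 30-min RT dye loading | signal = kinetic Fluo-8 calcium fluorescence measurement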
# OX1R antag-1 – OX1R (HCRTR1) antagonists, primary screen, fluorescence, CHO/OX1R cells, Fluo-8 calcium, orexin A | Fluo-8 calcium fluorescence | inhibition, % at 5 µM | 0.43% of 330,000 active | AID 434989, 2010;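 active = inhibition above its plate's threshold, mean inhibition of all tested compounds on the plate plus 3 SD, cut at about 37% in these data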;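 also: 0% = orexin A challenge wells and 100% = SB-334867-A antagonist wells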
# OX1R antag-2 – antagonists of human orexin 1 receptor (OX1R). OX1R-expressing cells, FRET antagonist read-out. inhibition, % at 6.6 µM. Orexin/Hypocretin receptor type 1 (Homo sapiens), O43613. 1.8% of 330,000 active; in the data active = inhibition mostly above about 38%, no sharp cut-off; inactive = mostly below about 40%;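 also: 0% = agonist challenge alone and 100% = reference antagonist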
# TAAR1 ag confirm – human TAAR1 agonists, retest of hits, confirmation, Fluo-8 calcium fluorescence, CHO RD-HGA16 cells; shares compounds with TAAR1 agonist; activation, % at 3 µM; scaled: DMSO 0%, maximal phenethylamine 100%; AID 651783, 2012; 82% of 2,400 active;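 active = activation above a cutoff set at the run's mean compound activation plus 3 SD, cut at about 39% in these data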
# Ga16 nonsel ag – nonselective calcium mobilization agonists, CHO-Ga16 cells, counter-screen for hTAAR1 agonist project, cell-based, fluorescence, CHO-Ga16 parental line; AID 651787, 2012; shares compounds with TAAR1 agonist; activation, % at 3 µM; 50% of 2,400 active; Fluo-8 calcium fluorescence; normalized to maximal ATP response, DMSO zero;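 active = activation above the run cutoff, the mean activation over all tested wells plus 3 SD, cut at about 12% in these data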;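 also: 0% = DMSO wells and 100% = maximal ATP response on the peak over basal ratio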
# TAAR1 desens – TAAR1 desensitization by agonist hits, confirmation, counter-screen for TAAR1 agonist project, cell-based, fluorescence, tachyphylaxis | shares compounds with TAAR1 agonist | CHO RD-HGA16 hTAAR1, Fluo-8 calcium, beta-PEA response inhibition | inhibition, % at 3 µM | 46% of 2,400 active | AID 651951, 2012;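 active = inhibition above the run cutoff, the mean inhibition of all test compounds plus 3 SD, cut at about 49% in these data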;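 also: beta-PEA stimulus applied at its EC80; loss of beta-PEA calcium signal after compound pretreatment read as receptor desensitization; 0% = DMSO with beta-PEA at EC80 and 100% = DMSO alone without agonist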
# Ga16 antag count – inhibition of ATP-evoked calcium response in CHO-Ga16 cells, counter-screen for TAAR1 agonist project, cell-based, fluorescence. AID 651952, 2012. inhibition, % at 3 µM. 39% of 2,400 active. shares compounds with TAAR1 agonist. CHO-Ga16 ATP-induced calcium, Fluo-8 fluorescence;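 active = inhibition above the plate's mean compound inhibition plus 3 SD, computed per plate, cut at about 22% in these data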;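 also: 0% = EC80 ATP with DMSO and 100% = DMSO wells without ATP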
# * marks the source's active call; other numbers are inactive results; · = no result shown.
SMILES,TAAR1 agonist,CHO parental Ca,TAAR1 antagonist,OX1R antag-1,OX1R antag-2,TAAR1 ag confirm,Ga16 nonsel ag,TAAR1 desens,Ga16 antag count
O=C(CCN1C(=O)C2CC=CCC2C1=O)Nc1ccc(S(=O)(=O)N2CCCCC2)cc1 (stereo unspecified),3,·,2,·,·,·,·,·,·
Cc1ccc(NS(=O)(=O)c2ccc(C(=O)N3CCCCCC3)cc2)cc1,86*,-1,29,20,2,80*,52*,43,39*
C#CCNC(=O)C[C@H]1C[C@@]2(C(=O)OC)C(=C[C@H](C(C)(C)C)O[C@@H]2C)N(CCC2=CCCCC2)C1=O,-2,·,-23,·,·,·,·,·,·
N#Cc1nc(-c2ccco2)oc1N1CCc2ccccc2C1,73*,-14,-1,-12,3,45*,3,6,5
CCc1nc2ccc(C(=O)NCc3ccc4c(c3)OCO4)cn2c1N(C)Cc1cccs1,3,·,48,·,·,·,·,·,·
CC(C)(C)N(Cc1ccc2c(c1)OCO2)C(=O)/C=C\S(=O)c1ccccc1 (stereo unspecified),2,·,-23,·,·,·,·,·,·
CCOC(=O)c1ccc(Oc2cn[nH]c2-c2ccc(OCC(=O)NN)cc2O)cc1,86*,-6,35,-4,5,47*,17*,27,21
C[C@H](O)[C@@H]1C(=O)N2CCc3c([nH]c4cccc(-c5ccccc5)c34)[C@@H]2C[C@@H]1N(C)C(=O)c1ccco1,0,·,5,·,·,·,·,·,·
COc1ccccc1CC(=O)NCCc1ccccc1,69*,-11,15,5,-2,85*,2,77*,5
COc1cccc(C(=O)Nc2cccc(OC(C)=O)c2)c1,3,-11,3,-4,8,·,·,·,·
Cc1ccc(-n2cc(CN3CCC(O)(c4ccccn4)CC3)c(-c3ccc(F)cc3)n2)cc1,12,-19,3,-9,11,·,·,·,·
CN(CCC#N)S(=O)(=O)c1ccc2[nH]cc(C(=O)NCCc3ccccc3)c(=O)c2c1,54*,-15,12,-8,15,73*,0,20,6
COc1ccc2c(c1)CN(C)S(=O)(=O)c1ccccc1-2,2,-6,1,-9,2,·,·,·,·
CC(C)c1ccc(OCCCN2CCC(C(O)(c3ccccc3)c3ccccc3)CC2)cc1,41*,·,46,·,·,59*,35*,59*,55*
CCOC1=C2[C@H](c3ccccc3)N(S(=O)(=O)c3ccc(C)cc3)[C@H](C(C)C)[C@H]2C(C#N)(C#N)C(C#N)(C#N)C1,1,·,-16,·,·,·,·,·,·
CCC1=NN2C(=N)/C(=C/c3cc(C)n(Cc4ccccc4)c3C)C(=O)N=C2S1,104*,70*,91*,97*,19,104*,72*,95*,77*
Cc1cnn(C(=S)NCCc2ccccc2)c1,48*,-1,32,-1,6,30,5,25,18
N#Cc1c([N+](=O)[O-])cc([N+](=O)[O-])cc1S(=O)(=O)Cc1ccccc1,48*,17,45,-2,28,9,9,42,45*
Cc1c(Br)c([N+](=O)[O-])nn1C(C)C(=O)NCc1ccco1 (stereo unspecified),-1,-8,-3,0,16,·,·,·,·
COCCN1Cc2cc(C(=O)OC)c3c(c2C1=O)c1cc(F)ccc1n3S(=O)(=O)c1ccc(C)cc1,-2,·,-47,·,·,·,·,·,·
